The values that follow come from ChEMBL document CHEMBL1800028, “Analogues of 4-[(7-Bromo-2-methyl-4-oxo-3H-quinazolin-6-yl)methylprop-2-ynylamino]-N-(3-pyridylmethyl)benzamide (CB-30865) as potent inhibitors of nicotinamide phosphoribosyltransferase (Nampt)” (J Med Chem, 2010).

SMILES strings stand for the structures. pEC50, pIC50: −log10 of the molar value. Active and inactive are the calls of the source. The calls are words filed in the database; no cut-off is given here.

Usually inhibition stands for how much of the control response was suppressed. A word on the pIC50: it is the negative decadic logarithm of the IC50, by convention in mol/L. The pEC50 is the EC50 on a negative log10 scale, so that one unit is a factor of ten.

Test [1] addresses T1, Nicotinamide phosphoribosyltransferase (Homo sapiens, UniProt P43490). Nature of the test: Inhibition of nicotinamide phosphoribosyltransferase-catalyzed conversion of nicotinamide to nicotinamide mononucleotide relative to untreated enzyme. The conditions noted are these: concentration not given here.
Target sequence in this assay (P43490 whole entry, looked up): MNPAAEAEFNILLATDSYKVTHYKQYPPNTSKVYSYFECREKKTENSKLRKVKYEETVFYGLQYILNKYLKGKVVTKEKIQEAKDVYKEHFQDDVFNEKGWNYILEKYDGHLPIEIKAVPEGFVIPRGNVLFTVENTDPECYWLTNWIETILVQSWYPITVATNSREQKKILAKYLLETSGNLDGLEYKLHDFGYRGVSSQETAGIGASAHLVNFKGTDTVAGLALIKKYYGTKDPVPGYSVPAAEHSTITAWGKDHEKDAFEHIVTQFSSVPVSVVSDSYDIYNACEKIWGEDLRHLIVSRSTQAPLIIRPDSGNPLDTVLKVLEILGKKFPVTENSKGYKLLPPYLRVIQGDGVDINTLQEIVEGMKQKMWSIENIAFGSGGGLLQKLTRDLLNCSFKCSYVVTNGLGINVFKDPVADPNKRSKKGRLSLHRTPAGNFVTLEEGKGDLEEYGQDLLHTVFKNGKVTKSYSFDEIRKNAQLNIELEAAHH
For another test, the target named is Thymidylate synthase (Homo sapiens, UniProt P04818). Kind of test: Inhibition of thymidylate synthase.
Chain of Thymidylate synthase (P04818 whole entry): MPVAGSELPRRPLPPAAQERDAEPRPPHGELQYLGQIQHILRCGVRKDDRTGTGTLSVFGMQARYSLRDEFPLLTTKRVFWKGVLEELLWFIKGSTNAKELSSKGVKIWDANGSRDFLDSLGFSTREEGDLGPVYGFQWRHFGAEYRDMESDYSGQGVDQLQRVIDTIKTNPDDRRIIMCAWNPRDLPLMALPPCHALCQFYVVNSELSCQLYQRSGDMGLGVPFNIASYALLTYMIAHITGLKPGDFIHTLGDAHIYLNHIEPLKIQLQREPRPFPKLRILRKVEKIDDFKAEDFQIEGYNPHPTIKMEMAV
The target in test [2] is T1, Nicotinamide phosphoribosyltransferase. Nature of the test: Inhibition of nicotinamide phosphoribosyltransferase-mediated decrease in cellular NAD level.
Target sequence in this assay (P43490 whole entry): as the sequence (P43490 whole entry, looked up) above
Test [3] shares this target. Kind of test: Inhibition of nicotinamide phosphoribosyltransferase-catalyzed conversion of nicotinamide to nicotinamide mononucleotide. A digest of the protocol:
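Coupled-enzyme format: Nampt turnover of nicotinamide to NMN monitored through a downstream coupled reaction; IC50 determined.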
Target sequence in this assay (P43490 whole entry): as the sequence (P43490 whole entry, looked up) above

For test [4] the target is unchanged. Nature of the test: Inhibition of nicotinamide phosphoribosyltransferase-catalyzed conversion of nicotinamide to nicotinamide mononucleotide at 10 uM.
Target sequence in this assay (P43490 whole entry, looked up): as above
The subject of another test is WIL2. Kind of test: Cytotoxicity against human W1L2 cells. The format is functional, cell-based.
Test [5] has as its target T1, Nicotinamide phosphoribosyltransferase. Nature of the test: Inhibition of Nampt activity in H2O2-induced DNA damage in human MCF10A cells stably transfected with PIK3CA (H1047R) assessed as loss of PARP activity. The format is cell-based. The conditions noted are these: MCF-10A.
Target sequence in this assay (P43490 whole entry, looked up): as above
Test [6] has as its system HCT-116. Kind of test: Cytotoxicity against human HCT116 cells after 72 hrs. The format is functional. The essentials:
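HCT116 colon carcinoma cells treated with compound for 72 h; viability read out as cellular ATP levels.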

Test [7] relates to HCT-116. Kind of test: Cytotoxicity against human HCT116 cells after 72 hrs in presence of 10 uM exogenous nicotinic acid. In kind it is functional, cell-based. As to conditions: HCT-116, 72 h. A digest of the protocol: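 HCT116 colon carcinoma cells treated for 72 h with compound plus 10 μM exogenous nicotinic acid to test whether killing depends on Nampt; viability read out as cellular ATP levels.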

As for `C#CCN(Cc1cc2c(=O)[nH]c(C)nc2cc1Br)c1ccc(C(=O)NCc2ccccn2)cc1`, the inhibition in test [1] was 90%. This compound gave a pIC50 at Thymidylate synthase of 6.81.
With `O=C(CCCCCCCn1cc(-c2cccnc2)nn1)Nc1ccccc1-c1ccccc1`, the pIC50 in test [2] was 8.52.
The compound `C#CCN(Cc1ccc2nc(C)n(C)c(=O)c2c1)c1ccc(C(=O)NCC2CCCNC2)cc1` (configuration not stated) gave a pIC50 in test [3] below 5.00. In [4], the inhibition entry was “inactive”.
`C#CCN(Cc1cc2c(O)nc(C)nc2cc1Br)c1ccc(C(=O)NCc2cccnc2)cc1`: the negative-log EC50 (pEC50) in the test with WIL2 is 8.55.
For the compound `C#CCN(Cc1cc2c(=O)[nH]c(C)nc2cc1Br)c1ccc(C(=O)NCc2ccncc2)cc1`, the pIC50 against Thymidylate synthase was 6.81.
Consider `CC(C)=CCN(Cc1cc2c(=O)n(C)c(C)nc2cc1Cl)c1ccc(C(=O)NCc2cccnc2)cc1`, for which the pIC50 in test [3] was 7.96. Moreover, the inhibitory concentration in test [5] came to 0.0018 µM. Besides, the Activity in the test on HCT-116 [6] was found to be 0.0095 µM. Moreover, the pEC50 in the test with HCT-116 [7] was below 5.00.
For `CC(C)CCN(Cc1ccccc1Cl)c1ccc(C(=O)NCc2cccnc2)cc1`, in that order: 8.21, 0.0079 µM, 0.39 µM and below 5.00.
As to `C#CCN(Cc1cc2c(=O)n(C)c(CN3CCN(C)CC3)nc2cc1Cl)c1ccc(C(=O)NCc2cccnc2)cc1`, in test [3], the pIC50 was 9.51. The inhibitory concentration in test [5] turned out to be 5e-05 µM. Besides, the pEC50 with WIL2 was 9.31. For the same compound, the Activity with HCT-116 [6] came out at 0.00046 µM.
On to `CC(C)=CCN(Cc1cc2c(=O)n(C)cnc2cc1Cl)c1ccc(C(=O)NCc2cccnc2)cc1`, for which the negative-log IC50 (pIC50) in test [3] is 8.59. The inhibitory concentration in test [5] is 0.0005 µM. This compound also yielded an Activity in the test with HCT-116 [6] of 0.0073 µM. Further, in the test on HCT-116 [7], the pEC50 is below 5.00.
`Cn1cnc2cc(Cl)c(CN(CC(N)=O)c3ccc(C(=O)NCc4cccnc4)cc3)cc2c1=O`: the pIC50 in test [3] was 7.25. The inhibitory concentration in test [5] was above 1 µM. The same compound came in with an Activity in the test with HCT-116 [6] above 10 µM. Also, in the test with HCT-116 [7], the pEC50 is below 5.00.
